For assay [1], the target named is T1, Muscarinic acetylcholine receptor M2 (Rattus norvegicus) (UniProt P10980).
T1 sequence (whole entry): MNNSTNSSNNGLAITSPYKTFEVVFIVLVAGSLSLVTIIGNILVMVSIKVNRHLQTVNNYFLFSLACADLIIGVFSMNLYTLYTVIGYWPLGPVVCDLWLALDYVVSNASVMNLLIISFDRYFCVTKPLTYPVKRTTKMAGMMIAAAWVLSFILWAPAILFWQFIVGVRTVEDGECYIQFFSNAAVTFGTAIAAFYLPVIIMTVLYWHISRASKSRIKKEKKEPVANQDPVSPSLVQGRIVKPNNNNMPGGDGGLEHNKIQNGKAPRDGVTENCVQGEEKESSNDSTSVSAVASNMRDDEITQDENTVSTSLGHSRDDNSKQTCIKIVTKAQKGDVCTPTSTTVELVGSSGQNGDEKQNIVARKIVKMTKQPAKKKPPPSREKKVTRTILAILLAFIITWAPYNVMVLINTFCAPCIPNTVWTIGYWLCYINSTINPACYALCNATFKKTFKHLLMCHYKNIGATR
The assay can be described thus: Muscarinic 2 receptor agonistic activity was determined as the selectivity ratio of Ki against [3H]QNB+ Gpp(NH)p to that of [3H]QNB. It counts as functional.

For assay [2], the target named is Muscarinic acetylcholine receptor. The experiment in a line: Binding activity to the muscarinic acetylcholine receptor in rat cortex, assayed using [3H]CD as a radioligand. The class given is tissue-based. A digest of the protocol:
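Male Wistar rat cerebral cortex homogenate in 10 mM Na/K phosphate pH 7.4, diluted 1:300 (wet wt/v), ~0.75 mg protein per 2.0 mL. 1 nM radioligand (55.5 Ci/mmol), prepared fresh in buffer. Competitor 10^-12 to 10^-3 M. Nonspecific binding with 10 μM atropine. Rapid filtration on PEI-treated filters, scintillation counting. Apparent Ki by one-site competitive nonlinear regression.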

Assay [3] has the same target. The assay can be described thus: Binding activity to the muscarinic acetylcholine receptor in rat cortex, assayed using [3H]PZ as a radioligand. It counts as tissue-based. A digest of the protocol: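 Rat (male Wistar, 200-250 g) cortex homogenized in ice-cold Na/K phosphate buffer pH 7.4, diluted 1:400, ~0.55 mg protein per 2.0 mL. 0.1 nM radioligand (84.1 Ci/mmol), made fresh just before use. Unlabeled competitor at final 10^-12 to 10^-3 M. 10 μM atropine for nonspecific. Filtered, counted by liquid scintillation. One-site competitive fit gives apparent Ki.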

The target is the same in assay [4]. The assay can be described thus: Binding activity to muscarinic acetylcholine receptor in rat heart, assayed using [3H]-QNB as a radioligand. A digest of the protocol:
(§1)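 Male Wistar rat heart ventricles flushed, minced, Polytron-homogenized in 10 mM Na/K phosphate pH 7.4, spun 48000 g 15 min 4 °C, resuspended, gauze-filtered, diluted 1:750, 0.15-0.2 mg protein/2.0 mL. 10 μM Gpp(NH)p added to homogenate for line 3. Competitor 10^-12 to 10^-3 M. 10 μM atropine nonspecific. Filtration, scintillation counting. Ki from one-site fit.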

For assay [5] the target is unchanged. The assay can be described thus: Binding activity against Muscarinic acetylcholine receptor in rat cortex, using [3H]QNB as a radioligand. The class given is tissue-based. Summed up: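 Competitor at final 10^-12 to 10^-3 M. 10 μM atropine defines nonspecific binding. Filtration on PEI-soaked GF/B filters, scintillation counting. Apparent Ki from one-site competitive nonlinear fit.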

The target in assay [6] is T2, Muscarinic acetylcholine receptor M1 (Rattus norvegicus) (UniProt P08482).
T2 sequence (whole entry): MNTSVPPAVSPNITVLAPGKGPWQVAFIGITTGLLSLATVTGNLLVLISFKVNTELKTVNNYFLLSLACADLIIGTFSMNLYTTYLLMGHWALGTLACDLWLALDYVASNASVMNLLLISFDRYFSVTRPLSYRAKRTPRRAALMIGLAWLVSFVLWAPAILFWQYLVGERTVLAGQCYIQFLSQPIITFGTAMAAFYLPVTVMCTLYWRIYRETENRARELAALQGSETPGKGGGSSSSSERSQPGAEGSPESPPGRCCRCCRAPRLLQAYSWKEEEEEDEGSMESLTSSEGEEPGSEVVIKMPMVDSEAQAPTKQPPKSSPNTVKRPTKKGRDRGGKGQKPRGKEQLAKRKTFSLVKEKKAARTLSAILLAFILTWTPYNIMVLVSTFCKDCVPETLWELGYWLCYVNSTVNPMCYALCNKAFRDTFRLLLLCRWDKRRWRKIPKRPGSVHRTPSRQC
The assay can be described thus: Muscarinic 1 receptor agonistic activity as the selectivity ratio of Ki against [3H]-QNB to that of [3H]PZ. It counts as functional.

For assay [7], the target named is Muscarinic receptor M1 and M2 (Rattus norvegicus) (UniProt P08482+P10980). The assay can be described thus: The agonist ratio as the ratio of Ki against [3H]QNB to that of [3H]-CD. It counts as functional.
The target of assay [8] is Muscarinic acetylcholine receptor. The experiment in a line: Binding activity to muscarinic acetylcholine receptor in rat heart, assayed using [3H]QNB as a radioligand in the presence of Gpp(NH)p. Summed up: as §1
Assay [9] concerns the target T2, Muscarinic acetylcholine receptor M1 (Rattus norvegicus). The assay can be described thus: Muscarinic 1 receptor agonistic activity as the selectivity ratio of Ki against [3H]-QNB+ Gpp(NH)p to that of [3H]PZ. It counts as functional.

pKi: −log10 of the molar value.

Take `O=CN1CCC[C@@H]1C#CCN1CCCC1`: the Ratio in assay [1] is 1; in assay [6], 2.7; in [7], 0.7; in assay [9], 2.5. The inhibition constant Ki (in general, the dissociation constant of the complex between target and ligand, obtained from inhibition or displacement) in assay [2] is 3.35 µM; in assay [3], 1.18 µM; in assay [4], 3.26 µM; in [5], 2.39 µM; in assay [8], 3.12 µM.
Turning to `C(#C[C@H]1CCCN1)CN1CCCC1.Cl.Cl`, the Ratio in [1] is 1.5; in assay [6], 2; in [7], 2.5; in assay [9] it was 3. Moreover, the Ki in assay [2] is 1.28 µM; in assay [3] it was 6.5 µM; in assay [4] it was 12.9 µM; in assay [5] it was 3.22 µM; in assay [8], 19.6 µM.
With `CCOC(=O)N1CCC[C@@H]1C#CCN1CCCC1`, the Ratio in assay [1] amounted to 1.1; in assay [6], 4.9; in assay [7], 2.3; in assay [9] it was 5.5. In addition, the Ki in assay [2] was 0.51 µM; in assay [3], 0.19 µM; in [4] it was 0.94 µM; in [5], 1.16 µM; in assay [8] it was 1.04 µM.
`COC(=O)N1CCC[C@@H]1C#CCN1CCCC1`: the Ratio amounted to 1.7 in [1], 1.8 in assay [6], 1.5 in [7] and 3.2 in assay [9]. In addition, the Ki in assay [2] amounted to 0.53 µM; in [3] it was 1.59 µM; in assay [4] it was 2.94 µM; in [5], 0.81 µM; in assay [8], 5.06 µM.
For the compound `CC(C)(C)OC(=O)N1CCC[C@@H]1C#CCN1CCCC1`, the Ratio in assay [1] came to 1.5; in assay [6], 3.1; in assay [7], 3; in [9] it was 4.7. In addition, the inhibition constant Ki in [2] was found to be 0.22 µM; in [3], 0.42 µM; in [4], 1.32 µM; in assay [5], 0.66 µM. For the same compound, the negative logarithm of the Ki (pKi) (commonly −log10 of the Ki, conventionally taken in molar units) in assay [8] was 5.71.
For the compound `Cl.O=C(N1CCC[C@H]1C#CCN1CCCC1)C(F)(F)F`, the Ratio amounted to 1.4 in [1], 2.1 in [6], 1.6 in assay [7] and 2.9 in [9]. For the same compound, the inhibition constant (Ki) in assay [2] was 2.22 µM; in [3] it was 3.1 µM; in assay [4] it was 6.4 µM; in [5] it was 3.45 µM; in assay [8] it was 8.86 µM.
As for `CC(=O)N1CCC[C@@H]1C#CC[N+](C)(C)C`, the Ratio in [1] stood at 2.6; in assay [6] it was 1.3; in assay [7] it was 20.3; in assay [9], 3.4. For the same compound, the Ki turned out to be 0.11 µM in [2]; 1.63 µM in [3]; 2.07 µM in assay [4]; 2.23 µM in assay [5]; 5.47 µM in assay [8].
Turning to `COC(=O)N1CCC[C@H]1C#CCN1CCCC1`, the Ratio in assay [1] was 1.3; in [6], 3; in assay [7] it was 0.4; in [9], 3.9. The Ki in assay [2] is 1.44 µM; in assay [3], 1.48 µM; in assay [4] it was 4.42 µM; in assay [5], 0.62 µM; in assay [8], 5.75 µM.
Turning to `CC(=O)N1CCC[C@@H]1C#CCN1CCCC1.Cl`, the Ratio in [1] turned out to be 2.7; in assay [6], 3.6; in assay [7], 1; in [9], 9.6. Moreover, the Ki came out at 0.45 µM in assay [2]; 0.17 µM in assay [3]; 0.61 µM in [4]; 0.43 µM in assay [5]; 1.63 µM in [8].
As for `CC(C)(C)OC(=O)N1CCC[C@H]1C#CCN1CCCC1`, the Ratio in assay [1] was 6.9; in [6], 1.9; in assay [7] it was 3; in assay [9] it was 13. In addition, the Ki in [2] worked out at 0.33 µM; in assay [3], 0.07 µM; in [4] it was 0.13 µM; in assay [5] it was 0.98 µM; in [8], 0.9 µM.
With `Cl.O=C(N1CCC[C@@H]1C#CCN1CCCC1)C(F)(F)F`, the Ratio came out at 0.9 in assay [1], 8.8 in [6], 0.8 in [7] and 7.6 in assay [9]. The inhibition constant Ki in [2] amounted to 0.44 µM; in [3], 0.14 µM; in [4], 1.23 µM; in [5], 0.36 µM; in assay [8], 1.07 µM.
Take `CC(=O)N1CCC[C@@H]1C#CCN(C)C`: the Ratio in [1] was 3.6; in [6], 2.2; in [7], 8.4; in assay [9] it was 8.1. Also, the inhibitory constant (Ki) in [2] amounted to 1.65 µM; in assay [3], 5.25 µM; in [4], 11.8 µM; in assay [5], 13.8 µM; in [8], 42.4 µM.
`CN(C)CC#C[C@@H]1CCCN1C(=O)OC(C)(C)C`: the Ratio in assay [1] turned out to be 1.1; in assay [6], 1.5; in [7], 3.5; in [9] it was 1.6. Besides, the inhibition constant (Ki) came to 3.3 µM in [2]; 9.04 µM in assay [3]; 13.4 µM in [4]; 11.4 µM in [5]; 14.1 µM in [8].
For the compound `CN(C)CC#C[C@H]1CCCN1.Cl.Cl`, the Ratio in [1] was 1; in assay [6], 1.1; in [7], 0.5; in [9], 1.2. Further, the Ki was 37.08 µM in [2]; 25.2 µM in assay [3]; 28.5 µM in assay [4]; 18.7 µM in assay [5]; 29.3 µM in [8].
Regarding `CN(C)CC#C[C@H]1CCCN1C(=O)OC(C)(C)C`, the Ratio stood at 3.8 in assay [1], 0.9 in [6], 12.8 in assay [7] and 3.5 in assay [9]. Besides, the inhibition constant Ki turned out to be 0.25 µM in assay [2]; 5.6 µM in assay [3]; 5.16 µM in assay [4]; 3.2 µM in assay [5]; 19.6 µM in [8].
For `O=C1CCCN1CC#CCN1CCCC1` [OXOTREMORINE], the Ratio in assay [1] came to 35; in [6] it was 0.03; in assay [7] it was 120; in assay [9], 1. Moreover, the Ki in [2] was determined as 0.0005 µM; in assay [3], 0.14 µM; in assay [4] it was 0.004 µM; in assay [5], 0.06 µM; in assay [8], 0.14 µM.
As for `CCOC(=O)N1CCC[C@H]1C#CCN1CCCC1`, the Ratio in [1] turned out to be 1.2; in assay [6] it was 8.5; in assay [7], 0.5; in [9], 10. Also, the Ki in assay [2] came to 0.61 µM; in assay [3], 0.1 µM; in [4] it was 0.85 µM; in assay [5], 0.31 µM; in [8], 1 µM.

Values taken from ChEMBL document CHEMBL1125029, “Chemical and biochemical studies of 2-propynylpyrrolidine derivatives. Restricted-rotation analogues of N-methyl-N-(1-methyl-4-pyrrolidino-2-butynyl)acetamide (BM-5)” (J Med Chem, 1990).
